Paper PMC3855065 (MedChemComm, 2013)
Residue numbers refer to the chain shown, from its start.

Assays:
[1] = biological target: T1, C. hominis DHFR (Cryptosporidium parvum, UniProt Q27552); experiment: Mode of inhibition: steady-state substrate profile for H2folate and NADPH; assay type: biochemical
T1 sequence (Q27552 1-521): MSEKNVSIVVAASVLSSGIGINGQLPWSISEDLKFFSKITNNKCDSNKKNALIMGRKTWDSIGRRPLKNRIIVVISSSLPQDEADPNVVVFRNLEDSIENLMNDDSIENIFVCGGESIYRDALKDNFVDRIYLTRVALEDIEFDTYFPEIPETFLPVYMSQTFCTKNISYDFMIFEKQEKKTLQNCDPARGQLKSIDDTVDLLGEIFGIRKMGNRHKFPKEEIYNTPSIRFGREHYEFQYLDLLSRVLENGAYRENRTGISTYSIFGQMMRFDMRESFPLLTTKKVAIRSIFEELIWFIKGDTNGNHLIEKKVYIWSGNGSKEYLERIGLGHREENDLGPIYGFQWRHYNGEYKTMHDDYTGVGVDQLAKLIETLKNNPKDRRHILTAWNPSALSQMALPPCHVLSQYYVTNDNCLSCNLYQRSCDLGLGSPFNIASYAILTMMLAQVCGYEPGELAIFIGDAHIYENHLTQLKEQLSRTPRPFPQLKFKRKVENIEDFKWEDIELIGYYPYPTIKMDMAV
Procedure, shortened: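 Steady-state DHFR activity followed by absorbance at 340 nm. The enzyme was bifunctional TS–DHFR expressed in E. coli BL21 and purified. The test compound, from a DMSO stock, was preincubated with enzyme and substrates for 30 min before the reaction was started. Rates were normalised to an equal-volume DMSO blank. H2folate or NADPH concentration was varied, and mode was assigned from rate profiles and Lineweaver–Burk plots by Michaelis–Menten treatment.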

[2] = biological target: T2, C. hominis Beta Face DHFR (Cryptosporidium parvum, UniProt Q27552, F207A/I196A/L203A/S195A/T199A/V200A); experiment: Steady-state DHFR inhibition assay against Beta Face mutant enzyme; assay type: biochemical; conditions: IC50 C. hominis Beta Face DHFR, Beta Face mutant enzyme, steady-state
T2 sequence (Q27552 1-521 S195A/I196A/T199A/V200A/L203A/F207A): T1 sequence (Q27552 1-521) with S195A, I196A, T199A, V200A, L203A, F207A

[3] = test system: C. hominis Beta Face DHFR; experiment: as above; assay type: biochemical, Cryptosporidium hominis; conditions: Beta Face vs WT ChDHFR
[4] = biological target: T3, Human DHFR (Homo sapiens, UniProt P00374); experiment: Steady-state DHFR inhibition assay against the human enzyme; assay type: biochemical; conditions: up to 1 mM mimetic
T3 sequence (P00374 1-187): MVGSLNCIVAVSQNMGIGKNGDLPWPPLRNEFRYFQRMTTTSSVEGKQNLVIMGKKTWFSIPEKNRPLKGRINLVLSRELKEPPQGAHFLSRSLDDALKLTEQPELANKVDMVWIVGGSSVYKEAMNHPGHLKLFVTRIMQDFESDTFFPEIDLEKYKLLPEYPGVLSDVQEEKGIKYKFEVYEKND
Procedure, shortened: (§1)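 Each reaction (DHFR or TS) was measured spectroscopically at 340 nm under steady-state conditions. The test compound came from a DMSO stock and was incubated with enzyme and substrates for 30 min before initiation. Activity was normalised to an equal-volume DMSO control. All targets were run at identical enzyme and ligand concentrations. Values are mean ± standard deviation.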

[5] = biological target: T4, C. hominis TS (Cryptosporidium parvum, UniProt Q27552); experiment: Steady-state TS inhibition assay; assay type: biochemical; conditions: read-out: IC50 C. hominis TS
T4 sequence (Q27552 1-521): T1 sequence (Q27552 1-521)
Procedure, shortened: as §1

Cc1ccc(CN(C(=O)Nc2ccc(CCC(=O)O)cc2Cc2ccccc2)C(=O)c2ccc(CCC(=O)O)c(CC(C)C)c2)cc1 [mimetic 1]
Mode of inhibition ([1]; data not shown): noncompetitive mode of inhibition

CC(C)CN(C(=O)Nc1ccc(CCC(=O)O)cc1Cc1ccccc1)C(=O)c1ccc(OCC(=O)O)c(Cc2ccccc2)c1 [mimetic 2]
IC50 [2]: ~20 µM | Potency against Beta Face relative to WT [3]: at least 10 fold | Inhibition of human DHFR [4]: no inhibition | IC50 [5]: 570 ± 60 µM | Vmax, NADPH substrate profile ([1]; in the presence of 250 µM compound (1.33 ± 0.02 in the absence)): 0.41 ± 0.01 µmol/min | Vmax, H2folate substrate profile ([1]; in the presence of 250 µM compound (1.46 ± 0.03 in the absence)): 0.48 ± 0.06 µmol/min | Mode of inhibition for H2folate ([1]; steady-state substrate profile): noncompetitive (mixed) inhibitor | Mode of inhibition for NADPH ([1]; steady-state substrate profile): noncompetitive inhibitor
